From PubChem
PREPL inh – human PREPL enzyme inhibition; Q4J6C6; recombinant PREPL, fluorescence polarization activity-based probe; inhibition, % at 5.96 µM; 320,000 compounds, 0.68% hits; AID 2751; in the data active means inhibition above about 43%
NTR1 ag – NTR1 (human) agonism. P30989. 330,000 compounds, 0.17% hits. NTR1-U2OS beta-arrestin-GFP spot imaging, agonist mode. activation, % at 20 µM;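 active means activation at or above 40% of the spot to cytoplasm intensity ratio, with at least 20 cells analyzed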
HTR2A ag – mouse HTR2A agonism via beta-arrestin recruitment. 360,000 compounds, 0.66% hits. AID 624169. CHO-K1 mHTR2A beta-arrestin complementation, luminescence; percent of 30 µM serotonin response. activation, % at 7.6 µM. P35363;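 active means activation above a run cutoff, the mean activation of all tested compounds plus 3 SD, cut at about 14% in these data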
MC4R antag cAMP – blocks human MC4R cAMP signaling; P32245; MC4R-expressing cells, MTII-stimulated cAMP, LANCE TR-FRET; inhibition, % at 6.5 µM; 360,000 compounds, 0.48% hits;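 active means inhibition above its plate's cutoff, the mean of tested wells on that plate plus 3 SD, cut at about 29% in these data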
Target sequence (P32245 whole entry, looked up): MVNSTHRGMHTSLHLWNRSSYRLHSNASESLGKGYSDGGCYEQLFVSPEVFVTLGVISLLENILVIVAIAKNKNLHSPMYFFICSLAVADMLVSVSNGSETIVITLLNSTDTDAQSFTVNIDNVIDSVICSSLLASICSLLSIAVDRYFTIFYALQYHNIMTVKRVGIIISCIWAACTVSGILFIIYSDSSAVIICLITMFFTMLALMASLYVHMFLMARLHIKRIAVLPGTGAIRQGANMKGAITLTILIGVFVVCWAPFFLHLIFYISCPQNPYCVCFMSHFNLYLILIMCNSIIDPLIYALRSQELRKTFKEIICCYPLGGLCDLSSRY
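System: U2OS cells stably expressing human melanocortin 4 receptor (MC4R). Reagent: Melanotan II challenge after compound preincubation. Doses: 6.5 µM. Times: 30-min compound, 1-h challenge, 1-h detection, room temperature. Measured by: TR-FRET with Eu-cAMP and labeled anti-cAMP, 671 nm. Replicates: singlicate.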
Lipid droplet – modulators of hepatic lipid droplet formation | AID 1656 | inhibition, % at 6.5 µM | 240,000 compounds, 0.4% hits | AML12 mouse hepatocytes, oleate lipid droplets, BODIPY imaging;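 active means lipid droplet intensity inhibited by at least 50%, with more than 500 cells counted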
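Test system: AML12 hepatocytes (mouse); reagent: oleate loading, 100 µM; dosing: one dose, 6.5 µM compound; incubation: overnight exposure; signal: fluorescence imaging, 20x objective, two fields per well; read-out basis: % inhibition of corrected integrated BODIPY droplet signal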
MC4R barr agon – human MC4R agonism via beta-arrestin; P32245; U2OS MC4R beta-arrestin complementation, luminescence; percent of melanotan II response, DMSO zero; activation, % at 8.9 µM; 360,000 compounds, 0.98% hits;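 active means activation above a per-plate cutoff, the mean activation of sample wells on that plate plus 3 SD, cut at about 8% in these data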
MOR ag counter – activates human mu opioid receptor in HTR2A counterscreen. shares compounds with HTR2A ag. U2OS OPRM1 beta-arrestin PathHunter, luminescence; DMSO 0%, DAMGO 9.3 µM 100%. activation, % at 9.3 µM. 2,300 compounds, 5.3% hits;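 active means mean activation above the mean of DMSO-only wells plus 3 SD, cut at about 0.5% in these data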
m5-HT2A ag conf – confirmation of mouse HTR2A serotonin receptor agonists | activation, % at 7.6 µM | shares compounds with HTR2A ag | CHO-K1 PathHunter beta-arrestin recruitment, luminescence; DMSO 0%, 30 µM serotonin 100% | 2,300 compounds, 19% hits;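 active means mean activation across triplicates above the hit threshold derived in the original primary screen, cut at about 15% in these data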
Large screens that a line does not name were inactive (follow-up assays come after a bar, where shown); ! = not active in a repeat. In the library only some 2.7% were active in any assay of this set; here they are far more common.

CCCCS(=O)(=O)N1CCCC(C(=O)NCC2CCCO2)C1 (stereo unspecified)	none
CNC(=O)c1c(NC(=O)c2ccc(S(=O)(=O)N3CC(C)OC(C)C3)cc2)sc2c1CCN(C(C)C)C2 (stereo unspecified)	none
CC(C)c1ccc(-c2nn(-c3ccccc3)cc2C2C(C#N)=C(N)OC3=C2C(=O)CC(C)(C)C3)cc1 (stereo unspecified)	none (no result: Lipid droplet)
CC1(C)CC(=O)C(C(C2=C(O)CC(C)(C)CC2=O)c2cccc(O)c2)C(=O)C1 (stereo unspecified)	none (no result: Lipid droplet)
CCN(CCNC(=O)C1CCCN(S(=O)(=O)c2cnc[nH]2)C1)c1ccccc1 (stereo unspecified)	none (no result: Lipid droplet)
COc1cccc(CC(=O)NNC(=O)CN(C)S(=O)(=O)c2ccc(C)cc2)c1	none (no result: Lipid droplet)
O=C(CNC(=O)c1ccc(Br)o1)NNC(=O)c1ccccc1O	HTR2A ag 17 (no result: Lipid droplet) | MOR ag counter inactive | m5-HT2A ag conf inactive
OCCNc1nc(Nc2ccccc2C(F)(F)F)nc(N2CCCC2)n1	HTR2A ag 17 (no result: Lipid droplet) | MOR ag counter inactive | m5-HT2A ag conf inactive
CCc1ccc2c(c1)C(=O)C(=O)N2CCS(=O)(=O)c1ccccc1	HTR2A ag 21 | MOR ag counter inactive | m5-HT2A ag conf inactive
CC[C@]12c3[nH]c4ccccc4c3CCN1C(=O)C(CC(=O)NCc1cccc(C(F)(F)F)c1)C[C@@H]2C(=O)N1CCN(C(=O)c2ccco2)CC1 (stereo partly specified)	HTR2A ag 21.6 (no result: Lipid droplet) | MOR ag counter inactive | m5-HT2A ag conf inactive
Cc1cc(C(F)F)nn1CC(=O)NC1C(=O)N2C(C(=O)O)=C(CSc3nnnn3C)CSC12 (stereo unspecified)	none
Cc1cc(C)c(CN2CCN(C(=O)Cn3cnc4c(NCc5ccccc5)ncnc43)CC2)c(C)c1	HTR2A ag 22 (no result: PREPL inh, Lipid droplet) | m5-HT2A ag conf inactive
Cc1c(Cl)ccc2c(C(N)=O)cc(-c3ccccn3)nc12	none
CC(C)N(C)c1ncnc2c1ncn2[C@H]1CN(CCN2CCOCC2)C[C@@H](CO)O1	none (no result: PREPL inh, NTR1 ag, Lipid droplet)
COc1ccccc1C(=O)NC(=O)COC(=O)C1(C)CC1(Cl)Cl (stereo unspecified)	HTR2A ag 18 (no result: Lipid droplet) | MOR ag counter inactive | m5-HT2A ag conf inactive
CN1CCc2c(n(CC(O)CNCc3ccccc3)c3ccccc23)C1=O (stereo unspecified)	none
CC(NC(=O)Cn1c(=O)oc2cc(S(=O)(=O)N3CCCC3)ccc21)c1ccccc1 (stereo unspecified)	HTR2A ag 18.0 (no result: Lipid droplet) | MOR ag counter inactive | m5-HT2A ag conf inactive
Cn1c(=O)[nH]c(=O)c2c1nc(N1CCCC1)n2CCO	HTR2A ag 22 | MOR ag counter inactive | m5-HT2A ag conf inactive
COc1ccccc1Nc1ncnc2c1c(C)c(C)n2CCO	none (no result: PREPL inh)
Cc1ccccc1-n1c(=O)cc(N2CCN(C(=O)c3ccco3)CC2)[nH]c1=O	HTR2A ag 24.2 | MOR ag counter inactive | m5-HT2A ag conf inactive
NC(=O)C1(Nc2ccc(C(=O)O)cc2)CCCC1	none (no result: PREPL inh, NTR1 ag, Lipid droplet)
C=CCn1c(SCC(=O)Nc2ccccc2OC)nnc1-c1ccco1	none (no result: PREPL inh, HTR2A ag, MC4R antag cAMP, MC4R barr agon)
O=C(Nc1ccccn1)c1ccc(S(=O)(=O)N2CCCCCC2)cc1	HTR2A ag 15 (no result: Lipid droplet) | MOR ag counter inactive | m5-HT2A ag conf inactive
c1ccc(Nc2nc(Nc3ccccc3)nc(N3CCNCC3)n2)cc1	HTR2A ag 20.5 | MOR ag counter inactive | m5-HT2A ag conf inactive
CN(C(=O)Cn1nc(C(=O)O)c2ccccc2c1=O)C1(C#N)CCCCC1	HTR2A ag 19 (no result: Lipid droplet) | MOR ag counter inactive | m5-HT2A ag conf inactive
C/C(=N\NC(=O)c1cccc(N/N=C(\C)c2cc(O)ccc2O)c1)c1cc(O)ccc1O	none
